Assay outcomes from PubChem.
MrgX1 PAM: allosterically activates human MrgX1 receptor signaling; Q96LB2; MrgX1-HEK293, Fluo-4 calcium flux, FDSS; hits give high values; B-score at 10 µM; hit rate 0.63% among 310,000; AID 588675;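 active = plate-corrected calcium response at least 3 library SD above typical, normal starting fluorescence, not activating the receptor alone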;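 also: compound read alongside a low EC10 to EC30 dose of BAM8-22 agonist; peak minus trough fluorescence over baseline measured at the second addition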
Target sequence (Q96LB2 whole entry, looked up): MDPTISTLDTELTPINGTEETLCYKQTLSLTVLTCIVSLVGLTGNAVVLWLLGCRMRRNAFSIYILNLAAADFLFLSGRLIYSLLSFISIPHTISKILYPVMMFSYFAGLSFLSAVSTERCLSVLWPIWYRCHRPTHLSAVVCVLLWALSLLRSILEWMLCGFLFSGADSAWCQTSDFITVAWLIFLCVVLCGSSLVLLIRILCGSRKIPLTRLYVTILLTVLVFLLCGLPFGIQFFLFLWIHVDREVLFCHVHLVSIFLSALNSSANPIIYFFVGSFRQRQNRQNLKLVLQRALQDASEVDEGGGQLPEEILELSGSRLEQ
MrgX1 ag: human MrgX1 receptor agonism, primary screen; AID 588627; hit rate 0.44% among 310,000; B-score at 10 µM; MrgX1-HEK293 cells, Fluo-4 calcium fluorescence, agonist mode; hits give high values;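 active = calcium response B-score plate-corrected fluorescence ratio at least 3 library SD, with starting fluorescence B-score inside 5 SD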
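Assay system: stable human MrgX1 HEK293 cell line. Quantity: 15,000 cells per well. Schedule: cells plated overnight, dye loaded 0.5 h 37 °C, 0.5 h room temperature. Detection: Fluo-4 NW calcium-flux fluorescence, kinetic read. Read-out basis: peak-minus-minimum fluorescence over baseline, converted to B scores. Control set: positive and negative control wells on each plate.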
RGS4 block: inhibitors of human RGS4; B-score at 10 µM; hit rate 0.45% among 310,000; AID 463165; HEK293 M3R/RGS4 inducible, Fluo-4 calcium flux; hits give high values; triggered by carbachol at its EC20;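 active = B-score, a plate-corrected calcium signal, over three deviations above library mean, with baseline fluorescence within five deviations of library mean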;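 also: RGS4 expression induced by doxycycline in cells with stable M3 receptor; B-score is computed from the integrated fluorescence ratio over baseline after carbachol; higher B-score means a larger calcium signal and so more RGS4 inhibition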
Target sequence (P49798 whole entry, looked up): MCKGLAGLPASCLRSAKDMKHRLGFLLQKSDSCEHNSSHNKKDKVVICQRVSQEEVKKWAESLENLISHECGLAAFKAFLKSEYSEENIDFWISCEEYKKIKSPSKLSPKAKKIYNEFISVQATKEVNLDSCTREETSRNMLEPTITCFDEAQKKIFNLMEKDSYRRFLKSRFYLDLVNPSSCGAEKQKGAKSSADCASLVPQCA
RGS4 pot: RGS4 potentiation or activation | AID 463111 | HEK293 M3R/inducible RGS4, carbachol calcium flux Fluo4; hits give low values | hit rate 0.92% among 310,000 | B-score at 10 µM;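 active = B-score of the integrated calcium signal more than 4 SD below the library mean, with starting fluorescence not abnormally high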;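 also: negative B-score means reduced calcium response which marks RGS4 activation or potentiation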
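Also added: carbachol at ECmax as muscarinic agonist stimulus; Assay system: HEK293 cells with stable M3R and inducible RGS4; Timing: overnight RGS4 induction, 30 min dye load 37 °C, 20 min compound RT; Measured by: Fluo4-AM (2 µM) calcium-flux fluorescence, kinetic read.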
MrgX1 antagonist: blocks BAM8-22 activation of human MrgX1 receptor. Q96LB2. MRGX1-HEK293 calcium flux, Fluo-4, BAM8-22 antagonism; hits give low values. B-score at 10 µM. hit rate 1.3% among 310,000;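 active = calcium-response B-score plate-corrected more than 3 library SD below zero, starting fluorescence within 5 deviations, no agonist response on first addition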;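 also: peak minus trough fluorescence over baseline after final BAM8-22 challenge near maximal dose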
Numbers without * were called inactive. Sampled rows, rich in hits. Any-hit rate of the full collection: about 3.5%.

Results for CCOC(=O)c1c(S(=O)(=O)Nc2ccc(F)cc2C)c(C)n(C)c1C ?
MrgX1 PAM: inactive; MrgX1 ag: inactive; RGS4 block: inactive; RGS4 pot: inactive; MrgX1 antagonist: inactive

What do the screens show for `O=S(=O)(c1cc(Cl)ccc1Cl)N1CC2CCCN2c2ccc(C(F)(F)F)cc21` (stereo not drawn)?
MrgX1 PAM: inactive; MrgX1 ag: inactive; RGS4 block: inactive; RGS4 pot: -7.1*; MrgX1 antagonist: inactive

Results for CCCOc1ccc(C(=O)NNC(=S)NC(=O)CC)cc1 ?
MrgX1 PAM: inactive; MrgX1 ag: 51*; RGS4 block: inactive; RGS4 pot: inactive; MrgX1 antagonist: inactive

How did COc1ccc(C(C(=O)NC2CCCC2)N(C(=O)c2csnn2)C2CCCC2)cc1 (stereo not drawn) do in these assays?
MrgX1 PAM: inactive; MrgX1 ag: inactive; RGS4 block: inactive; RGS4 pot: inactive; MrgX1 antagonist: inactive

What do the screens show for `CN(Cc1cccc(F)c1)C(=O)CNS(=O)(=O)c1ccc2ccccc2c1`?
MrgX1 PAM: inactive; MrgX1 ag: inactive; RGS4 block: inactive; RGS4 pot: inactive; MrgX1 antagonist: inactive

How did COc1cccc(CNC(=O)Cn2c(=O)c3cccn3c3ccccc32)c1 do in these assays?
MrgX1 PAM: inactive; MrgX1 ag: inactive; RGS4 block: inactive; RGS4 pot: inactive; MrgX1 antagonist: inactive

How did CN(C(=O)C1CCC(=O)N(CCCN2CCCC2=O)C1)C(C1CC1)C1CC1 (stereo not drawn) do in these assays?
MrgX1 PAM: inactive; MrgX1 ag: inactive; RGS4 block: inactive; RGS4 pot: inactive; MrgX1 antagonist: inactive

Results for COc1ccccc1/C=C1\Cc2ccccc2C1=O ?
MrgX1 PAM: inactive; MrgX1 ag: inactive; RGS4 block: inactive; RGS4 pot: inactive; MrgX1 antagonist: inactive

Results for COc1ccccc1C(=O)NC(CCSC)C(=O)OC(C)C(N)=O (stereo not drawn) ?
MrgX1 PAM: 12*; MrgX1 ag: inactive; RGS4 block: inactive; RGS4 pot: inactive; MrgX1 antagonist: inactive

Results for COC(=O)C(C)Oc1ccc2c(c1)O/C(=C\c1ccco1)C2=O (stereo not drawn) ?
MrgX1 PAM: inactive; MrgX1 ag: inactive; RGS4 block: inactive; RGS4 pot: -9.1*; MrgX1 antagonist: inactive

Results for Cc1ccc(C(=O)/C=C/c2ccc(Br)cc2)o1 ?
MrgX1 PAM: inactive; MrgX1 ag: inactive; RGS4 block: inactive; RGS4 pot: inactive; MrgX1 antagonist: inactive

What do the screens show for `Cc1ccc(-c2cc(C(=O)N3CCN(c4ncccn4)CC3)c3ccccc3n2)cc1`?
MrgX1 PAM: inactive; MrgX1 ag: inactive; RGS4 block: inactive; RGS4 pot: inactive; MrgX1 antagonist: inactive

How did CCc1ccc(S(=O)(=O)Nc2ccc(O)c3c(=O)cc(-c4ccccc4Cl)oc23)cc1 do in these assays?
MrgX1 PAM: inactive; MrgX1 ag: inactive; RGS4 block: inactive; RGS4 pot: inactive; MrgX1 antagonist: inactive

How did C=CCN(C)CC/C=C1\c2ccccc2CSc2ccccc21 do in these assays?
MrgX1 PAM: inactive; MrgX1 ag: inactive; RGS4 block: inactive; RGS4 pot: -11*; MrgX1 antagonist: inactive

What do the screens show for `C/C(=C/CCC(C)[C@H]1CC[C@@]2(C)C3=C(CC[C@]12C)[C@@]1(C)CCC(=O)C(C)(C)[C@@H]1CC3)C(=O)O` (stereo partly drawn)?
MrgX1 PAM: inactive; MrgX1 ag: inactive; RGS4 block: inactive; RGS4 pot: -12*; MrgX1 antagonist: inactive

What do the screens show for `Cn1nc(-c2ccccc2)c(C#N)c1Sc1cccc(Cl)c1`?
MrgX1 PAM: inactive; MrgX1 ag: inactive; RGS4 block: inactive; RGS4 pot: -7.3*; MrgX1 antagonist: inactive

What do the screens show for `CN(C)c1ccc(C2C=C(c3ccc(Cl)cc3OC(F)F)Nc3ncnn32)cc1` (stereo not drawn)?
MrgX1 PAM: inactive; MrgX1 ag: 40*; RGS4 block: inactive; RGS4 pot: inactive; MrgX1 antagonist: inactive

What do the screens show for `Cc1ccc(S(=O)(=O)NCC(=O)N/N=C/c2ccccc2O)cc1`?
MrgX1 PAM: inactive; MrgX1 ag: inactive; RGS4 block: inactive; RGS4 pot: inactive; MrgX1 antagonist: -5.4*

What do the screens show for `COc1ccc2c(c1)CCCN2S(=O)(=O)c1ccc(Cl)cc1`?
MrgX1 PAM: inactive; MrgX1 ag: inactive; RGS4 block: inactive; RGS4 pot: inactive; MrgX1 antagonist: inactive

How did O=C(Nc1ccccc1-c1nnc(SCc2ccc(Cl)cc2)o1)c1ccccc1 do in these assays?
MrgX1 PAM: inactive; MrgX1 ag: inactive; RGS4 block: inactive; RGS4 pot: inactive; MrgX1 antagonist: -7.1*

How did N#CC1=C(N)SC(N)=C(C#N)C1CCC1CCCCC1 do in these assays?
MrgX1 PAM: inactive; MrgX1 ag: inactive; RGS4 block: inactive; RGS4 pot: inactive; MrgX1 antagonist: -8.8*

What do the screens show for `CC1(C)CC(=O)C(C=Nc2ccccc2Sc2ccccc2)=C(O)C1`?
MrgX1 PAM: inactive; MrgX1 ag: inactive; RGS4 block: inactive; RGS4 pot: -8.8*; MrgX1 antagonist: inactive

Results for COC(=O)c1ccc(/C=N/OCC(=O)NCc2ccc(F)cc2)cc1 ?
MrgX1 PAM: inactive; MrgX1 ag: inactive; RGS4 block: inactive; RGS4 pot: inactive; MrgX1 antagonist: -5.4*

How did COc1ccc(Cl)cc1N1C(=O)c2cccnc2C1=O do in these assays?
MrgX1 PAM: inactive; MrgX1 ag: inactive; RGS4 block: inactive; RGS4 pot: inactive; MrgX1 antagonist: inactive

How did Nc1ncnc(Oc2cccc3cccnc23)c1[N+](=O)[O-] do in these assays?
MrgX1 PAM: inactive; MrgX1 ag: inactive; RGS4 block: inactive; RGS4 pot: inactive; MrgX1 antagonist: -5*

Results for Cc1ccc(-c2nc3c(c(SCC(=O)N4CCOCC4)n2)COC(C)(C)C3)cc1 ?
MrgX1 PAM: inactive; MrgX1 ag: inactive; RGS4 block: inactive; RGS4 pot: inactive; MrgX1 antagonist: inactive

Results for CC1N(C)c2cccc3cccc(c23)N1C ?
MrgX1 PAM: inactive; MrgX1 ag: 33*; RGS4 block: inactive; RGS4 pot: inactive; MrgX1 antagonist: inactive

What do the screens show for `COC1=C/C(=C/c2c(N)n3nc(CC(=O)N4CCCCC4)sc3nc2=O)C=CC1=O`?
MrgX1 PAM: inactive; MrgX1 ag: 69*; RGS4 block: inactive; RGS4 pot: inactive; MrgX1 antagonist: inactive

What do the screens show for `CCN(C(=S)NC(=O)CCc1ccccc1)c1ccccc1`?
MrgX1 PAM: inactive; MrgX1 ag: inactive; RGS4 block: inactive; RGS4 pot: inactive; MrgX1 antagonist: inactive

Results for CN1CCN(CC#CCn2c3ccccc3c3ccccc32)CC1 ?
MrgX1 PAM: inactive; MrgX1 ag: inactive; RGS4 block: inactive; RGS4 pot: -7.1*; MrgX1 antagonist: inactive
